Measured values reported in paper PMC10127574 (ACS chemical biology, 2015).
Values after ≈ are worked out from the molar mass of the structure shown.

Assays:
[1] = molecular target: T1, cysteine-free form of IDE (CF-IDE) (Homo sapiens, UniProt P14735, C819S, form not given); test: IDE activity assay with FRET1 using cysteine-free IDE; format: biochemical; details: read-out: ki CF-IDE
T1 sequence (P14735 42-1019 C819S): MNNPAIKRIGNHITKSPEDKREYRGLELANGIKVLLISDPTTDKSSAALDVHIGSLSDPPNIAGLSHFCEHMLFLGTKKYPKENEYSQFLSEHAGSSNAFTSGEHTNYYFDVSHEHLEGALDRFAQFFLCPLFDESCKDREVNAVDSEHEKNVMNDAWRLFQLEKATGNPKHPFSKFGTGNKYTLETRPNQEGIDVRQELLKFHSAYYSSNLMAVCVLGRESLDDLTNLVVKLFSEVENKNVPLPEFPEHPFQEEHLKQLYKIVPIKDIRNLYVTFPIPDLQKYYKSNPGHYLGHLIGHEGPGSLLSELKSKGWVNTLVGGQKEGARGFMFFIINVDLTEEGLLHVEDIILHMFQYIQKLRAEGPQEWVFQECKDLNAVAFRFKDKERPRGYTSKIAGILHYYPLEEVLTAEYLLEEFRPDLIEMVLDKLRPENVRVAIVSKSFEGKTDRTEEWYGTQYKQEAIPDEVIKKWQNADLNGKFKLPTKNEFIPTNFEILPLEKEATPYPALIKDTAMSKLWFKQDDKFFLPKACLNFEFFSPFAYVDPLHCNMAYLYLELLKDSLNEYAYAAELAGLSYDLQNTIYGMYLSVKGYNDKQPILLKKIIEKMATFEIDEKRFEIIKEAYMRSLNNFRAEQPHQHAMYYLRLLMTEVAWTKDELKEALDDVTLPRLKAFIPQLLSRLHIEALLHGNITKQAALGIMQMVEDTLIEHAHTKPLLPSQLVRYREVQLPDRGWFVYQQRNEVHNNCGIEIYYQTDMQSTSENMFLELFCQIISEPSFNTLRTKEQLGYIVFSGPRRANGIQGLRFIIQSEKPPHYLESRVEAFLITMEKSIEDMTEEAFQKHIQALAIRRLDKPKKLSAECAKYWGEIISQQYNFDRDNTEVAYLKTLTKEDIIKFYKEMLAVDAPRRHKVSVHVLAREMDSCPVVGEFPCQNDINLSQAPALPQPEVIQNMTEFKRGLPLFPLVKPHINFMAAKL

[2] = solubility in assay buffer; format: physicochemical; details: aqueous buffer
[3] = liver microsome stability, rat; format: in vitro ADME; details: rat liver microsomes
WT-IDE = molecular target: T2, WT-IDE (Homo sapiens, UniProt P14735); test: kinetics of irreversible inhibition; format: biochemical
T2 sequence (P14735 1-1019): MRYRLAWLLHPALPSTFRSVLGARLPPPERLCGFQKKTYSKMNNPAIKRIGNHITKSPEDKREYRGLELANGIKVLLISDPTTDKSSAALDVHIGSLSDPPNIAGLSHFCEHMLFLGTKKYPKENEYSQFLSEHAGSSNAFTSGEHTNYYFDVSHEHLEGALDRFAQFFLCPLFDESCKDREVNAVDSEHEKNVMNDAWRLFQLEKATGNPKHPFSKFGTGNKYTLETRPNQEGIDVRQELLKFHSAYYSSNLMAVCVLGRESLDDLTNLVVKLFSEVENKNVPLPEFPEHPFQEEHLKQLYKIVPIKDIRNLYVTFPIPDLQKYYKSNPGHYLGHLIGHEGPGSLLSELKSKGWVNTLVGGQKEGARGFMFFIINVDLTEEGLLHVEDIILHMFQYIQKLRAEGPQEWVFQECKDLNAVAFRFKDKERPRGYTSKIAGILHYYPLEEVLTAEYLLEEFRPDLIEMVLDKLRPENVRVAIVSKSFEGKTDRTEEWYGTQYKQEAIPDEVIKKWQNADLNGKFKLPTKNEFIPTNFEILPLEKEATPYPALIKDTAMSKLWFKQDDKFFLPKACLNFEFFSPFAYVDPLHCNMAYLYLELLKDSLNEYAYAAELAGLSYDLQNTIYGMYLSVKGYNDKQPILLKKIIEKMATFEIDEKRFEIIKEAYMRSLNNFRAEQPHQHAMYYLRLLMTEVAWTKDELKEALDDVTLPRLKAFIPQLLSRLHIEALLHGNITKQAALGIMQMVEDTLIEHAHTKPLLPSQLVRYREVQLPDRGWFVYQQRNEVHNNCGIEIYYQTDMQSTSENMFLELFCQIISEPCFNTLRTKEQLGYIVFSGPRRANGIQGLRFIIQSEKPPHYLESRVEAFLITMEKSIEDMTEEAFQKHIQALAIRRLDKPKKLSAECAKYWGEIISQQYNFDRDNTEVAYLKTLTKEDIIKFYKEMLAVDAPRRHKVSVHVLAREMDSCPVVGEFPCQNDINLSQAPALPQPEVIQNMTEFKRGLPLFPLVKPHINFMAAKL
Outline: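 Recombinant WT-IDE (2 nM) and FRET1 substrate (5 μM) were monitored continuously at 3-s intervals, starting immediately after adding inhibitor at several concentrations. Curve fits gave observed rate constants, which were plotted against inhibitor concentration. A hyperbolic fit gave kinhib and KM. LE was taken as ΔG/heavy atoms using KM; SEI as pKM/tPSA/100 Å2.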

[4] = liver microsome stability, mouse; format: in vitro ADME; details: mouse liver microsomes

In the case of `O=c1c2cc(F)ccc2sn1-c1cc(S(=O)(=O)N2CCOCC2)ccc1N1CCOCC1` [Compound 8, 5-fluoro-2-(2-morpholin-4-yl-5-morpholin-4-ylsulfonylphenyl)-1,2-benzothiazol-3-one], the Ki [1] is reported as 8.37 µM, the solubility [2] is reported as 5.1 µM (≈ 2.45 µg/mL) and the “Liver microsome stability, Rat” value [3] is reported as 50 min. The kinhib (WT-IDE; Table 3, n=5) was 13.4 ± 2.7 (n=5) min^−1, the kinhib (WT-IDE; WT-IDE 2 nM, FRET1 5 μM, rate constant of irreversible step) was 13.4 min⁻¹ and the “LE (ligand efficiency, ΔG/HA)” value (WT-IDE; calculated using KM value) was 0.234 kcal mol^−1 HA^−1. The “Liver microsome stability, Mouse” value [4] was 24 min.
